Experiment [1] concerns human chronic myelogenous K562 leukemia cells. Briefly: Cell proliferation analysis, K562 cells. The following applies: Homo sapiens. It counts as cell-based. The gist of the method: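 K562 cells grown in RPMI 1640 with 10% FCS, 2 mM L-glutamine, […] and penicillin/streptomycin at 37°C, 5% CO2. DMSO stocks (1 mg/mL) diluted in medium. Cells (1×10^4/well) exposed to increasing concentrations for 24 h at 37°C, then counted electronically. IC50 is 50% growth inhibition vs untreated controls. Duplicate cultures per concentration, repeated experiments, mean ± SE.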

In another experiment the test system is K562 cells. Briefly: Cell cycle analysis by flow cytometry. Particulars: for Cell cycle percentage G0/G1 / Cell cycle percentage G2/M / Cell cycle percentage S: K562 cells treated at the IC50, calculated using living cells, mean ± SE; for Effect on cell cycle distribution (in words): K562 cells, each compound at the IC50 value. The class given is cell-based, human. A digest of the protocol: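 K562 cells grown in RPMI 1640 with 10% FCS, 2 mM L-glutamine, penicillin (100 U/ml) and streptomycin (100 μg/ml) at 37 °C under 5% CO2, then exposed to test compound. Cells washed once in ice-cold PBS and resuspended at 1×10^6/mL in hypotonic propidium iodide (50 μg/mL, 0.1% sodium citrate, 0.03% NP-40) for 30 min. Single-parameter flow cytometry DNA histograms; phase percentages from living cells; hypodiploid peak scored as apoptotic.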

The subject of another experiment is tubulin. In words: Inhibition of [3H]colchicine binding to tubulin. Particulars: for Colchicine binding % ±SD (inhibition of [3H]colchicine binding): tubulin, colchicine and tested compound at 1, 5 and 1 μM. The gist of the method:
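Purified tubulin incubated with [3H]colchicine and test compound for 10 min at 37 °C. Read-out is percent inhibition of radiolabelled colchicine binding. Combretastatin A-4 served as reference at 1 μM.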

Setting [2] is: K562, 24 h, read-out: IC50 K562.
Where [3] appears, read: K562, read-out: IC50 (nM) in Table 3.

Where two headings read alike, the source gives them in different places.

For the compound `COc1ccc2c(NC(C)=O)c(C(=O)c3cc(OC)c(OC)c(OC)c3)oc2c1` [Compound 3i, N-[6-Methoxy-2-(3,4,5-trimethoxybenzoyl)-1-benzofuran-3-yl]acetamide], the IC50 (in general, the concentration at which inhibition is half-maximal) in experiment [1] (setting [2]) stood at 27 ± 10 nM. Also, the IC50 in experiment [1] (setting [3]) came to 85 nM. For the same compound, in the experiment with K562 cells, the “Cell cycle percentage G0/G1” value is listed as 27±5%, the “Cell cycle percentage G2/M” value is 37±6% and the “Cell cycle percentage S” value is 36±8%. Further, the “Colchicine binding % ±SD (inhibition of [3H]colchicine binding)” value in the experiment with tubulin was 51±7%.

For the compound `COc1ccc2c(NC(=O)CCl)c(C(=O)c3cc(OC)c(OC)c(OC)c3)oc2c1` [Compound 3j, 2-Chloro-N-[6-methoxy-2-(3,4,5-trimethoxybenzoyl)-1-benzofuran-3-yl]acetamide], in experiment [1] (setting [2]), the half-maximal inhibitory concentration (IC50) was 30 ± 20 nM. Further, the IC50 in experiment [1] (setting [3]) was 400 nM. Further, in the experiment with K562 cells, the “Cell cycle percentage G0/G1” value is 23±4%, the “Cell cycle percentage G2/M” value is recorded as 33±5%, the “Cell cycle percentage S” value is given as 44±7% and the “Effect on cell cycle distribution (in words)” value was “caused cells to accumulate in late S phase”. The “Colchicine binding % ±SD (inhibition of [3H]colchicine binding)” value in the experiment with tubulin was determined as 47±5%.

Take `COc1ccc2c(NC(=O)CBr)c(C(=O)c3cc(OC)c(OC)c(OC)c3)oc2c1` [Compound 3k, 2-Bromo-N-[6-methoxy-2-(3,4,5-trimethoxybenzoyl)-1-benzofuran-3-yl]acetamide]: the IC50 in experiment [1] (setting [2]) is 180 ± 30 nM. Also, the half-maximal inhibitory concentration (IC50) in experiment [1] (setting [3]) was 212 nM. For the same compound, in the experiment on K562 cells, the “Cell cycle percentage G0/G1” value is given as 6±1%, the “Cell cycle percentage G2/M” value is 67±8% and the “Cell cycle percentage S” value is listed as 27±4%. The “Colchicine binding % ±SD (inhibition of [3H]colchicine binding)” value with tubulin amounted to 49±2%.

With `COc1ccc2c(NC(=O)CI)c(C(=O)c3cc(OC)c(OC)c(OC)c3)oc2c1` [Compound 3l, 2-Iodo-N-[6-methoxy-2-(3,4,5-trimethoxybenzoyl)-1-benzofuran-3-yl]acetamide], the IC50 in experiment [1] (setting [2]) was 64 ± 20 nM. Also, the IC50 in experiment [1] (setting [3]) was 115 nM. Moreover, in the experiment with K562 cells, the “Cell cycle percentage G0/G1” value is 23±3%, the “Cell cycle percentage G2/M” value was 21±3%, the “Cell cycle percentage S” value was 56±4% and the “Effect on cell cycle distribution (in words)” value is recorded as “caused an increase in the percentage of cells in S phase”. For the same compound, in the experiment with tubulin, the “Colchicine binding % ±SD (inhibition of [3H]colchicine binding)” value stood at 54±1%.

Take `COc1ccc(/C=C\c2cc(OC)c(OC)c(OC)c2)cc1O` [combretastatin A-4, reference compound]: in the experiment on tubulin (combretastatin A-4 at 1 μM, generally observed), the “Inhibition of colchicine binding” value is recorded as 85–90%.

The record behind these values is PMC2911241 (Letters in drug design & discovery, 2010).
